# Activity calls are given as the source filed them. The calls are words filed in the database; no cut-off is given here.
# Experiments:
# HepG2 [1] = assay: Cytotoxicity against human HepG2 cells incubated for 72 hrs by SRB assay; type: functional, cell-based; conditions: HepG2, 72 h
# Procedure, shortened: (§1)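 Cells grown in DMEM with 10% FCS, 2 mM L-glutamine, NEAA and antibiotics at 37 °C, 5% CO2, then seeded at 1000–5000 cells/well and grown 24 h. Compounds were added from DMSO for 72 h, following NCI guidelines. Cells were fixed in cold 10% TCA for 1 h at 4 °C and stained with 0.4% SRB in 1% acetic acid for 10 min. Bound dye was dissolved in 10 mM Tris and absorbance read at 515 nm.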
# [2] = Cytotoxicity against human MV cells incubated for 72 hrs by SRB assay; type: functional, cell-based; procedure, shortened: as §1
# [3] = Cytotoxicity against human FOCUS cells incubated for 72 hrs by SRB assay; type: functional, cell-based; procedure, shortened: as §1
# HCT-116 [4] = assay: Cytotoxicity against human HCT116 cells incubated for 72 hrs by SRB assay; type: functional, cell-based; conditions: HCT-116, 72 h; procedure, shortened: as §1
# T47D = assay: Cytotoxicity against human T47D cells incubated for 72 hrs by SRB assay; type: functional, cell-based; procedure, shortened: as §1
# BT-20 = assay: Cytotoxicity against human BT20 cells incubated for 72 hrs by SRB assay; type: functional, cell-based; conditions: BT-20, 72 h; procedure, shortened: as §1
# CAMA-1 [5] = assay: Cytotoxicity against human CAMA1 cells incubated for 72 hrs by SRB assay; type: functional, cell-based; conditions: CAMA-1, 72 h; procedure, shortened: as §1
# MFE-296 = assay: Cytotoxicity against human MFE296 cells incubated for 72 hrs by SRB assay; type: functional, cell-based; conditions: MFE-296, 72 h; procedure, shortened: as §1
# Huh-7 [6] = assay: Growth inhibition of human HuH7 cells incubated for 48 hrs by Giemsa staining; type: functional, cell-based
# Procedure, shortened: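 Cells grown overnight, compound added from DMSO solution, then incubated 48 h more. Attached cells stained with Giemsa and photographed; qualitative read-out.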
# Huh-7 [7] = assay: Induction of cell death in human HuH7 cells at 2.5 to 40 uM incubated for 72 hrs by SRB assay; type: functional, cell-based
# Procedure, shortened: (§2)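 Cells seeded and grown 24 h at 37 °C, then treated 72 h in triplicate. Fixed with cold 10% TCA 1 h at 4 °C, stained with 0.4% SRB in 1% acetic acid 10 min, washed in 1% acetic acid. Dye solubilized in 10 mM Tris base; absorbance read at 515 nm. Normalized to DMSO control and Tz; three independent experiments.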
# HCT-116 [8] = assay: Induction of cell death in human HCT116 cells at 2.5 to 40 uM incubated for 72 hrs by SRB assay; type: functional, cell-based; procedure, shortened: as §2
# MCF7 [9] = assay: Induction of cell death in human MCF7 cells at 2.5 to 40 uM incubated for 72 hrs by SRB assay; type: functional, cell-based; procedure, shortened: as §2
# Huh-7 [10] = assay: Induction of apoptosis in human HuH7 cells assessed as DNA fragmentation at 10 uM incubated for 48 hrs by TUNEL assay; type: functional, cell-based
# Procedure, shortened: (§3)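 Cells grown overnight on coverslips, then exposed 48 h. Fixed in cold methanol; TUNEL done with an in situ cell death detection kit. Nuclei counterstained with Hoechst 33258 (3 μg/mL, 5 min, dark) and viewed by fluorescence microscopy.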
# CAMA-1 [11] = assay: Induction of cell death in human CAMA1 cells at 0.02 uM incubated for 72 hrs by real-time cell analysis; type: functional, cell-based
# Procedure, shortened: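 Cells (1000-5000/well) on impedance plates monitored by real-time cell analysis. Treated about 24 h after seeding, in log phase, and followed 72 h against DMSO controls. Inhibition (%) = (1 − CI treated/CI DMSO) × 100. At least three repeats.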
# Huh-7 [12] = assay: Cytotoxicity against human HuH7 cells incubated for 72 hrs by SRB assay; type: functional, cell-based; conditions: Huh-7, 72 h; procedure, shortened: as §1
# MCF7 [13] = assay: Cytotoxicity against human MCF7 cells incubated for 72 hrs by SRB assay; type: functional, cell-based; conditions: MCF7, 72 h; procedure, shortened: as §1
# HepG2 [14] = assay: Induction of apoptosis in human HepG2 cells assessed as DNA fragmentation at 10 uM incubated for 48 hrs by TUNEL assay; type: functional, cell-based; procedure, shortened: as §3
# FOCUS [15] = assay: Induction of apoptosis in human FOCUS cells assessed as DNA fragmentation at 10 uM incubated for 48 hrs by TUNEL assay; type: functional, cell-based; procedure, shortened: as §3
# Huh-7 [16] = assay: Induction of apoptosis in human HuH7 cells assessed as cytochrome c release at 10 uM incubated for 48 hrs by immunostaining; type: functional, cell-based
# Procedure, shortened: (§4)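 After 48 h exposure, coverslip-grown cells fixed in 4% paraformaldehyde, permeabilized in ice-cold acetone, blocked in 3% BSA 1 h at 37 °C. Anti-cytochrome c monoclonal applied overnight at 4 °C, then FITC anti-mouse secondary 1 h at room temperature. Diffuse cytoplasmic staining scored by fluorescence microscopy.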
# FOCUS [17] = assay: Induction of apoptosis in human FOCUS cells assessed as cytochrome c release at 10 uM incubated for 48 hrs by immunostaining; type: functional, cell-based; procedure, shortened: as §4
# HepG2 [18] = assay: Induction of apoptosis in human HepG2 cells assessed as cytochrome c release at 10 uM incubated for 48 hrs by immunostaining; type: functional, cell-based; procedure, shortened: as §4
# Huh-7 [19] = assay: Cell cycle arrest in human HuH7 cells assessed as subG1/G1 phase accumulation at 5 uM incubated for 12 hrs to 24 hrs by propidium iodide staining based flow cytometry; type: functional
# Procedure, shortened: (§5)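 Cells seeded 100,000-200,000 per dish, grown 24 h, then held a further day in starvation medium (1% FBS, 1% P/S, 1% NEAA in DMEM). Treated with compound or DMSO, harvested by trypsinization, fixed in ice-cold 70% ethanol at 4 °C. Stained 40 min at 37 °C in the dark with propidium iodide, RNase A and Triton X-100 in PBS. G1 = 2N, G2 = 4N; >4N cells gated out.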
# [20] = Cell cycle arrest in human Mahlavu cells assessed as subG1/G1 phase accumulation at 5 uM incubated for 12 hrs to 24 hrs by propidium iodide staining based flow cytometry; type: functional; procedure, shortened: as §5
# HepG2 [21] = assay: Increase in caspase-9 activation in human HepG2 cells at 10 uM incubated for 12 hrs by Caspase Glo assay; type: functional, cell-based
# Procedure, shortened: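 HepG2 pre-incubated 24 h at 37 °C with DMSO, then moved to fresh medium with compound. Caspase-9 activity read by Caspase-Glo after 12 h and normalized to untreated controls. Two independent experiments in duplicate.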
# HepG2 [22] = assay: Increase in caspase-9 activation in human HepG2 cells at 10 uM incubated for 12 hrs in presence of caspase-3 inhibitor z-DEVD-fmk by Caspase Glo assay; type: functional, cell-based
# Procedure, shortened: (§6)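 HepG2 pre-incubated 24 h at 37 °C with 50 μM of the named caspase inhibitor peptide or DMSO. Medium then replaced with fresh medium holding the same inhibitor plus compound. Caspase activity read by Caspase-Glo luminescence after 12 h. Values normalized to inhibitor-only wells without compound. Two independent experiments in duplicate; t-test.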
# HepG2 [23] = assay: Increase in caspase-9 activation in human HepG2 cells at 10 uM incubated for 12 hrs in presence of caspase-8 inhibitor z-IETD-fmk by Caspase Glo assay; type: functional, cell-based; procedure, shortened: as §6
# HepG2 [24] = assay: Increase in caspase-8 activation in human HepG2 cells at 10 uM incubated for 12 hrs in presence of 50 uM caspase-3 inhibitor z-DEVD-fmk by Caspase Glo assay; type: functional, cell-based; procedure, shortened: as §6
# HepG2 [25] = assay: Increase in caspase-8 activation in human HepG2 cells at 10 uM incubated for 12 hrs in presence of 50 uM caspase-9 inhibitor z-LEHD-fmk by Caspase Glo assay; type: functional, cell-based; procedure, shortened: as §6
# Huh-7 [26] = assay: Induction of caspase-9 cleavage in human HuH7 cells at 2.5 to 5 uM incubated for 6 to 24 hrs by Western blot; type: functional, cell-based
# Procedure, shortened: (§7)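 Huh7 treated with compound or DMSO for 6, 12 or 24 h. Lysates quantified by Bradford and heat-denatured. Blotted onto nitrocellulose and probed with antibodies to cleaved caspase-9, cleaved caspase-3 and caspase-8 (1:500, overnight at 4 °C). Bands quantified by densitometry and normalized to actin.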
# Huh-7 [27] = assay: Induction of caspase-3 cleavage in human HuH7 cells at 2.5 to 5 uM incubated for 6 to 24 hrs by Western blot; type: functional, cell-based; procedure, shortened: as §7
# Huh-7 [28] = assay: Induction of caspase-8 cleavage in human HuH7 cells at 2.5 to 5 uM incubated for 6 to 24 hrs by Western blot; type: functional, cell-based; procedure, shortened: as §7
# Huh-7 (Homo sapiens) [29] = assay: Induction of cell death in human Huh7 cells at 5 uM incubated for 72 hrs by real-time cell analysis
# Huh-7 (Homo sapiens) [30] = assay: Induction of cell death in human Huh7 cells at 10 uM incubated for 72 hrs by real-time cell analysis
compound,measurement,setting,value
O=c1[nH]cc(F)c(=O)[nH]1 [FLUOROURACIL],IC50,HepG2 [1],5.7 µM
same,IC50,[2],9.97 µM
same,IC50,[3],7.69 µM
same,IC50,HCT-116 [4],18.7 µM
same,IC50,T47D,8.91 µM
same,IC50,BT-20,47.3 µM
same,IC50,CAMA-1 [5],1.28 µM
same,IC50,MFE-296,30.7 µM
CCCCCCCCCCC(=O)N(CC(=O)O)C[C@@H]1CSC(c2ccccc2)N1C(=O)c1ccccc1 (stereo partly specified),growth inhibition (GI),Huh-7 [6],inactive
CCOC(=O)[C@@H]1CSC(c2ccccc2)N1C(=O)c1cn(CC(=O)OCc2ccccc2)nn1 (stereo partly specified),growth inhibition (GI),Huh-7 [6],inactive
CC(C)(C)C(=O)N(CCc1ccsc1)C[C@@H]1CSC(c2ccccc2)N1C(=O)c1ccccc1 (stereo partly specified),growth inhibition (GI),Huh-7 [6],inactive
same,Activity,Huh-7 [7],inactive
same,Activity,HCT-116 [8],inactive
same,Activity,MCF7 [9],inactive
O=C(O)CN(C[C@@H]1CSC(c2ccccc2)N1C(=O)c1ccccc1)C(=O)c1c(F)c(F)c(F)c(F)c1F (stereo partly specified),growth inhibition (GI),Huh-7 [6],inactive
CCCCCCC(=O)N(CC(=O)O)C[C@@H]1CSC(c2ccccc2)N1C(=O)c1ccccc1 (stereo partly specified),growth inhibition (GI),Huh-7 [6],inactive
Cc1cn(CC(=O)N2C(c3ccccc3)SC[C@H]2C(=O)NC(C)C)c(=O)[nH]c1=O (stereo partly specified),growth inhibition (GI),Huh-7 [6],inactive
CCOC(=O)[C@@H]1CSC(c2ccccc2)N1C(=O)c1cn(CCc2ccsc2)nn1 (stereo partly specified),growth inhibition (GI),Huh-7 [6],inactive
same,Activity,Huh-7 [7],inactive
same,Activity,HCT-116 [8],inactive
same,Activity,MCF7 [9],inactive
CCOC(=O)Cn1cc(C(=O)N2C(c3ccccc3)SC[C@H]2C(=O)OCC)nn1 (stereo partly specified),growth inhibition (GI),Huh-7 [6],inactive
C#CC(=O)N1C(c2ccccc2)SC[C@H]1C(=O)OCC (mixture of isomers),Activity,Huh-7 [10],Active
same,Activity,CAMA-1 [11],inactive
same,growth inhibition (GI),Huh-7 [6],Active
same,Activity,Huh-7 [7],Active
same,Activity,HCT-116 [8],Active
same,Activity,MCF7 [9],Active
same,IC50,HepG2 [1],10 µM
same,IC50,Huh-7 [12],5.3 µM
same,IC50,[2],0.41 µM
same,IC50,[3],5.47 µM
same,IC50,HCT-116 [4],9.23 µM
same,IC50,T47D,7.62 µM
same,IC50,MCF7 [13],4.7 µM
same,IC50,BT-20,1.6 µM
same,IC50,CAMA-1 [5],0.01 µM
same,IC50,MFE-296,0.5 µM
same,Activity,HepG2 [14],Active
same,Activity,FOCUS [15],Active
same,Activity,Huh-7 [16],Active
same,Activity,FOCUS [17],Active
same,Activity,HepG2 [18],Active
same,Activity,Huh-7 [19],Active
same,Activity,[20],Active
same,Activity,HepG2 [21],Active
same,Activity,HepG2 [22],inactive
same,Activity,HepG2 [23],inactive
same,Activity,HepG2 [24],inactive
same,Activity,HepG2 [25],inactive
same,Activity,Huh-7 [26],Active
same,Activity,Huh-7 [27],Active
same,Activity,Huh-7 [28],inactive
same,Activity,Huh-7 (Homo sapiens) [29],100%
same,Activity,Huh-7 (Homo sapiens) [30],100%
CCCCCCC(C)NC(=O)[C@@H]1CSC(c2ccccc2)N1C(=O)Cn1cc(C)c(=O)[nH]c1=O (stereo partly specified),growth inhibition (GI),Huh-7 [6],inactive
O=C(c1c(F)c(F)c(F)c(F)c1F)N(CCc1ccsc1)C[C@@H]1CSC(c2ccccc2)N1C(=O)c1ccccc1 (stereo partly specified),growth inhibition (GI),Huh-7 [6],inactive
CCCCCCCCCCC(=O)N(CCc1ccsc1)C[C@@H]1CSC(c2ccccc2)N1C(=O)c1ccccc1 (stereo partly specified),growth inhibition (GI),Huh-7 [6],inactive
CCOC(=O)[C@@H]1CSC(c2ccccc2)N1C(=O)c1cn(CCCNC(=O)C(F)(F)F)nn1 (stereo partly specified),growth inhibition (GI),Huh-7 [6],inactive
CCOC(=O)[C@@H]1CSC(c2ccccc2)N1C(=O)c1cn(Cc2ccccc2)nn1 (stereo partly specified),growth inhibition (GI),Huh-7 [6],inactive
CCCCCCCCCCC(=O)N(CC(=O)OC)C[C@@H]1CSC(c2ccccc2)N1C(=O)c1ccccc1 (stereo partly specified),growth inhibition (GI),Huh-7 [6],inactive
